Results published in publication PMC7919418 (Genes & Development, 2021).

Columns and labels:
GFP reporter in OSCs [1] = test: Tethering reporter assay, λN-boxB recruitment to nascent RNA; type: cell-based, Drosophila; settings: GFP by FACS, 2500 cells per experiment, normalized to control
Procedure, shortened: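 OSCs carrying a GFP reporter were nucleofected with λN-tagged protein plasmids (kit V, program T-029, six Mio. cells per transfection). Fold repression was derived from FACS GFP intensity relative to control, as mean ± SD of three biological replicates. For RNAi combinations, siRNA was given, then siRNA plus tethering plasmid 2 d later, with read-out 5 d after siRNA and 3 d after plasmid. Fusion expression was checked by western blot (Atp5a loading control).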

GFP-Ctp = test: Coimmunoprecipitation with Ctp; type: binding, Drosophila; settings: western blot, Panx: S2 cells, GFP-Ctp and FLAG-Panx
Procedure, shortened: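 Lysates from S2 cells transfected with FLAG-Panx variant plasmids and GFP-Ctp were immunoprecipitated via GFP-Ctp. Input, unbound and immunoprecipitate fractions were analysed by western blot, with immunoprecipitate lanes loaded at 4× relative amount.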

GFP reporter in OSCs [2] = settings: tethering to nascent RNA; ref Batki et al. 2019; cited from earlier work

B1: Ctp: dynein light chain protein Cut up, Drosophila ortholog of LC8; λN fusion in tethering assay (protein)
chain: MSDRKAVIKNADMSEEMQQDAVDCATQALEKYNIEKDIAAYIKKEFDKKYNPTWHCIVGRNFGSYVTHETRHFIYFYLGQVAILLFKSG
GFP reporter in OSCs [1]
  cotranscriptional silencing (λN tethering): similarly strong repression

B2: C-terminal portion of Panx (amino acids 447–541): Panx fragment including the two predicted Ctp binding sites (protein, UniProt Q9W2H9 447-541, looked up, fragment)
chain: PTEEQETATLYKNAATQTERRTATRDAGTQVRLESKLNGAFWQNPHFDPMNLTQHQSNVMLALQEIYQTLPSATMAVKLSRALAPALAIIKGRQP
GFP-Ctp
  interaction with Ctp (co-IP): interacted with Ctp

B3: Panx: Panoramix, SFiNX subunit (protein)
chain: MEAPMKLEVKVENYVECGINEDEATPLREGTGETPPHAFACGVPMSGSGWCSDPEDGNLVHHSATPTSDEHLQPSLDTIEPKMEPKIKEDADNAMLDSLLADPFENNSPATLQTPADVKPNAMLDSVEQGSRSCELLPSEFSKRENLDDMDLFSLKAAKTLVPDEQQSFPQNDTPIDDPEAADLIAQKREILKMLEMTAENRKVKHKKKKHKKERSHRSNKHQEESRKRNHSNSSSDEGADDKNQFDCDYRGHKKYKNRRGSASSQNESSKERKLRDTELDYVPVRPDEHFIRPIKFSNLIERRPPQVEFNTVNLSKADKRSLAVARAELVLEQIQQKANKEEPPEFHMVDTICKLPVNESFRNQDCFENPSPICNNMNVVYKFNSTPGTRIDLSKWGLETVPEATKRLLRLLGIDVARLKELQSTVKPSQRILKLKKEQLEQGLAPTEEQETATLYKNAATQTERRTATRDAGTQVRLESKLNGAFWQNPHFDPMNLTQHQSNVMLALQEIYQTLPSATMAVKLSRALAPALAIIKGRQP
GFP reporter in OSCs [2]
  fold reporter silencing (λN tethering): ~20 fold
